Laboratory results published in ChEMBL document CHEMBL1158139, “Bioactive oligostilbenoids from the stem bark of Hopea exalata” (J Nat Prod, 2006).
≈ marks a conversion by molar mass, not a printed value.

What was measured:
Alternaria alternata = assay: Antifungal activity against Alternaria alternata by MTT assay; type: functional
Outline: (§1)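 MIC read visually on microtiter plates, then confirmed colorimetrically with MTT. Each well received RPMI 1640 carrying MTT at 5 mg/mL and was incubated 3 h at 37 °C. Medium was removed and the dye extracted with isopropanol containing 5% mol/L HCl for 30 min at room temperature with gentle agitation. OD read at 550 nm.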

Alternaria solani = assay: Antifungal activity against Alternaria solani by MTT assay; type: functional; outline: as §1
Cytospora mali = assay: Antifungal activity against Valsa mali by MTT assay; type: functional; outline: as §1
Pyricularia oryzae = assay: Antifungal activity against Pyricularia oryzae by MTT assay; type: functional
[1] = test system: Fusarium oxysporum f. sp. vasinfectum; assay: Antifungal activity against Fusarium oxysporum f. sp. vasinfectum by MTT assay; type: functional; outline: as §1
Colletotrichum lagenaria = assay: Antifungal activity against Colletotrichum lagenarium by MTT assay; type: functional; outline: as §1
Urease = Urease (Canavalia ensiformis, UniProt P07374); assay: Inhibition of jack bean urease
Outline: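 Jack bean urease (4 U) preincubated with test compound (100 µg) for 2 h at room temperature; then 100 mM phosphate buffer pH 6.8 containing 500 mM urea and 0.002% phenol red added, incubated at room temperature; time for ammonium carbonate to raise pH from 6.8 to 7.7 read at 570 nm; IC50 determined; acetohydroxamic acid as positive control.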

Urease, sequence (P07374 whole entry): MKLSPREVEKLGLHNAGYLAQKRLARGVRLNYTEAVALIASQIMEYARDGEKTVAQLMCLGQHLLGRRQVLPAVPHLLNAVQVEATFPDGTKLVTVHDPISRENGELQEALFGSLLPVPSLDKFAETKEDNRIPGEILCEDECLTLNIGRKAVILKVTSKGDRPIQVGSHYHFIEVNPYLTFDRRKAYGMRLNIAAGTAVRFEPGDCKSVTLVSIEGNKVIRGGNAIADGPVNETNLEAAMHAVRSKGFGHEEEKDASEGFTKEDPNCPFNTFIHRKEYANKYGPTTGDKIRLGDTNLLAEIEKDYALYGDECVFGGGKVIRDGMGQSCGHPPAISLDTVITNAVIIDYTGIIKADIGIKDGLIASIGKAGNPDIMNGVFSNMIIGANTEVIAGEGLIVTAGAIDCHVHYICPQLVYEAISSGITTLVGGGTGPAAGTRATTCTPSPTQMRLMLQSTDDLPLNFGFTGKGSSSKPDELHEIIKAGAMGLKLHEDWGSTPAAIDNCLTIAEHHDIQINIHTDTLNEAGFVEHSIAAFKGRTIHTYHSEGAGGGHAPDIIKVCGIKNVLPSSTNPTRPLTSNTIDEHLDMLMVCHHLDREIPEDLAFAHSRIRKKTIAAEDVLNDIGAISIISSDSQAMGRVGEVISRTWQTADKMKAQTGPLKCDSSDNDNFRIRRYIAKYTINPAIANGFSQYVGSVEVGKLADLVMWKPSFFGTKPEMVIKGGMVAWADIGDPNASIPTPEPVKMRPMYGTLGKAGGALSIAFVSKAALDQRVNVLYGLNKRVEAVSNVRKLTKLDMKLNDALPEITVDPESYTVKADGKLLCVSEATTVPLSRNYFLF

SMILES: Oc1ccc([C@@H]2c3c(O)cc(O)cc3[C@@H]3c4c(cc(O)c5c4[C@@H]2[C@@H](c2ccc(O)cc2)[C@@H]5c2cc(O)cc(O)c2)O[C@H]3c2ccc(O)cc2)cc1 [PAUCIFLOROL A]
- MIC (Alternaria alternata): 1.56 µg/mL (≈ 2.29 µM)
- MIC (Alternaria solani): > 50 µg/mL
- MIC (Cytospora mali): > 50 µg/mL
- MIC (Pyricularia oryzae): 11.5 µg/mL (≈ 16.9 µM)
- MIC [1]: > 50 µg/mL
- MIC (Colletotrichum lagenaria): > 50 µg/mL

SMILES: Oc1ccc([C@@H]2c3c(O)cc(O)cc3[C@@H]3c4c(cc(O)c5c4[C@H]2[C@H](c2ccc(O)cc2)[C@H]5c2cc(O)cc(O)c2)O[C@H]3c2ccc(O)cc2)cc1 [VATICANOL A]
- MIC (Alternaria alternata): > 50 µg/mL
- MIC (Alternaria solani): 6.25 µg/mL (≈ 9.18 µM)
- MIC (Cytospora mali): 20.1 µg/mL (≈ 29.5 µM)
- MIC (Pyricularia oryzae): 3.12 µg/mL (≈ 4.58 µM)
- MIC [1]: 12.7 µg/mL (≈ 18.7 µM)
- MIC (Colletotrichum lagenaria): > 50 µg/mL

SMILES: Oc1ccc([C@H]2Oc3cc(O)cc4c3[C@@H]2c2cc(O)cc3c2[C@@H](c2cc(O)cc5c2[C@@H]4[C@H](c2ccc(O)cc2)O5)[C@H](c2ccc(O)cc2)O3)cc1
- MIC (Alternaria alternata): > 50 µg/mL
- MIC (Alternaria solani): 3.12 µg/mL (≈ 4.6 µM)
- MIC (Cytospora mali): > 50 µg/mL
- MIC (Pyricularia oryzae): 6.25 µg/mL (≈ 9.21 µM)
- MIC [1]: 25.2 µg/mL (≈ 37.1 µM)
- MIC (Colletotrichum lagenaria): 12.5 µg/mL (≈ 18.4 µM)

SMILES: O=C1C=C2O[C@@H](c3ccc(O)cc3)[C@H]3C2=C(C1=O)[C@H]1c2c(cc(O)cc2[C@@H]2c4c(cc(O)cc43)O[C@H]2c2ccc(O)cc2)O[C@@H]1c1ccc(O)cc1 [HOPEANOLIN]
- MIC (Alternaria alternata): 22.5 µg/mL (≈ 32.5 µM)
- MIC (Alternaria solani): 1.56 µg/mL (≈ 2.25 µM)
- MIC (Cytospora mali): 1.55 µg/mL (≈ 2.24 µM)
- MIC (Pyricularia oryzae): 0.1 µg/mL (≈ 0.144 µM)
- MIC [1]: 6.22 µg/mL (≈ 8.98 µM)
- MIC (Colletotrichum lagenaria): 10.6 µg/mL (≈ 15.3 µM)

SMILES: O=C1c2cc(O)cc3oc(-c4ccc(O)cc4)c(c23)-c2cc(O)cc(O)c2C1c1ccc(O)cc1 (stereo not drawn) [SHOREAPHENOL]
- MIC (Alternaria solani): > 50 µg/mL
- MIC (Cytospora mali): 7.13 µg/mL (≈ 15.3 µM)
- IC50 (Urease): 127 µM
- MIC (Pyricularia oryzae): 27.3 µg/mL (≈ 58.5 µM)
- MIC [1]: > 50 µg/mL
- MIC (Colletotrichum lagenaria): > 50 µg/mL

SMILES: Oc1ccc([C@@H]2c3cc(O)ccc3[C@@H]3c4c(O)cc(O)cc4[C@@H]2c2c(O)cc(O)c4c2[C@@H]3[C@@H](c2ccc(O)cc2)[C@@H]4c2cc(O)cc(O)c2)cc1 [VATICANOL G]
- MIC (Alternaria alternata): > 50 µg/mL
- MIC (Alternaria solani): 24.6 µg/mL (≈ 36.1 µM)
- MIC (Cytospora mali): > 50 µg/mL
- MIC (Pyricularia oryzae): 0.78 µg/mL (≈ 1.15 µM)
- MIC [1]: > 50 µg/mL
- MIC (Colletotrichum lagenaria): > 50 µg/mL

SMILES: CC(=O)N1CCN(c2ccc(OCC3COC(Cn4ccnc4)(c4ccc(Cl)cc4Cl)O3)cc2)CC1 (stereo not drawn) [KETOCONAZOLE]
- MIC (Alternaria alternata): 1.04 µg/mL (≈ 1.96 µM)
- MIC (Alternaria solani): 0.83 µg/mL (≈ 1.56 µM)
- MIC (Cytospora mali): 0.51 µg/mL (≈ 0.96 µM)
- MIC (Pyricularia oryzae): 0.03 µg/mL (≈ 0.0565 µM)
- MIC [1]: 2.21 µg/mL (≈ 4.16 µM)
- MIC (Colletotrichum lagenaria): 0.97 µg/mL (≈ 1.83 µM)

SMILES: CC(=O)NO [ACETOHYDROXAMIC ACID]
- IC50 (Urease): 17.3 µM
